Data published in ChEMBL document CHEMBL3763127, “Design, synthesis and biological evaluation of novel asperphenamate derivatives” (Eur J Med Chem, 2016).
Calls of active or inactive are those of the source. No cut-off for these calls is given here.

Tests used:
[1] = system: Bel-7402; experiment: Induction of cell cycle arrest in human Bel7402 cells assessed as accumulation at G0/G1 phase at 20 uM after 72 hrs by PI staining-based flow cytometric analysis (reference value: 49.44%); assay type: functional
[2] = Cytotoxicity against human Bel7402 cells after 3 days by MTT assay; assay type: functional, cell-based; conditions: Bel-7402, 72 h
How it was run: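 MCF-7, HeLa and BEL-7402 cells were grown in RPMI 1640 with 10% heat-inactivated FBS, 1 mM glutamine and penicillin/streptomycin at 37 °C under 5% CO2. They were exposed to compound for 3 days, then read by MTT at 570 nm. Viability was taken as treated/control absorbance, and IC50 was derived from it. Values are mean SD of three independent experiments.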

[3] = system: MCF7; experiment: Induction of cell cycle arrest in human MCF7 cells assessed as accumulation at G0/G1 phase at 10 uM after 48 hrs by PI staining-based flow cytometric analysis (reference value: 50.76%); assay type: functional
[4] = system: Bel-7402; experiment: Induction of cell cycle arrest in human Bel7402 cells assessed as accumulation at G2/M phase at 20 uM after 48 hrs by PI staining-based flow cytometric analysis (reference value: 22.26%); assay type: functional
[5] = system: HeLa; experiment: Induction of cell cycle arrest in human HeLa cells assessed as accumulation at S phase at 20 uM after 48 hrs by PI staining-based flow cytometric analysis (reference value: 24.17%); assay type: functional
[6] = system: MCF7; experiment: Induction of apoptosis in human MCF7 cells assessed as accumulation at subG1 phase at 10 uM after 48 hrs by PI staining-based flow cytometric analysis (reference value: 2.98%); assay type: functional
[7] = system: MCF7; experiment: Induction of autophagy in human MCF7 cells at 10 uM after 72 hrs by MDC staining-based flow cytometric analysis (reference value: 2.54%); assay type: functional
[8] = system: HeLa; experiment: Induction of cell cycle arrest in human HeLa cells assessed as accumulation at S phase at 20 uM after 72 hrs by PI staining-based flow cytometric analysis (reference value: 24.17%); assay type: functional
[9] = system: HeLa; experiment: Induction of cell cycle arrest in human HeLa cells assessed as accumulation at G0/G1 phase at 20 uM after 72 hrs by PI staining-based flow cytometric analysis (reference value: 45.70%); assay type: functional
[10] = system: MCF7; experiment: Induction of autophagy in human MCF7 cells assessed as increase in autophagosome formation at 5 and 10 uM after 72 hrs by AO staining-based fluorescence microscopic analysis; assay type: functional, cell-based
How it was run: (§1)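 Cells in RPMI 1640/10% FBS were exposed to compound or 0.1% DMSO for 72 h: MCF-7 at 5 and 10 µM, HeLa and BEL-7402 at 20 and 40 µM. They were incubated with […] acridine orange for 15 min, washed with PBS, and acidic vesicles were imaged by inverted fluorescence microscopy.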

[11] = system: Bel-7402; experiment: Induction of cell cycle arrest in human Bel7402 cells assessed as accumulation at G0/G1 phase at 20 uM after 48 hrs by PI staining-based flow cytometric analysis (reference value: 49.44%); assay type: functional
[12] = system: MCF7; experiment: Induction of apoptosis in human MCF7 cells assessed as accumulation at subG1 phase at 10 uM after 24 hrs by PI staining-based flow cytometric analysis (reference value: 2.98%); assay type: functional
[13] = system: Bel-7402; experiment: Induction of cell cycle arrest in human Bel7402 cells assessed as accumulation at S phase at 20 uM after 48 hrs by PI staining-based flow cytometric analysis (reference value: 25.01%); assay type: functional
[14] = system: HeLa; experiment: Induction of autophagy in human HeLa cells assessed as increase in autophagosome formation at 20 and 40 uM after 72 hrs by AO staining-based fluorescence microscopic analysis; assay type: functional, cell-based; how it was run: as §1
[15] = system: HeLa; experiment: Induction of cell cycle arrest in human HeLa cells assessed as accumulation at G2/M phase at 20 uM after 48 hrs by PI staining-based flow cytometric analysis (reference value: 25.44%); assay type: functional

Compound Cc1ccc(S(=O)(=O)N[C@H](Cc2ccccc2)C(=O)OC[C@H](Cc2ccccc2)NC(=O)c2ccccc2)cc1 has an Activity [1] of 45.89%, an IC50 [2] of 12.5 µM and an Activity [3] of 48.81%. It also gave an Activity [4] of 22.8%, an Activity [5] of 25.4% and an Activity [6] of 3.22%. For the same compound, the Activity [7] was 56.08%, the Activity [8] was 25.91% and the Activity [9] was 48.1%. For the same compound, the Activity [10] was “Active”, the Activity [11] was 47.63% and the Activity [12] was 3.38%. For the same compound, the Activity [13] was 26.01%, the Activity [14] was “Active” and the Activity [15] was 22.18%.
